Assays:
DU-145 = experiment: Cytotoxicity against human DU145 cells after 48 hrs by SRB assay; format: functional, cell-based; settings: Homo sapiens, DU-145, 48 h; for CC50: read-out: LC50 (the source's name)
Summary of the method: (§1)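 Cells grown in RPMI 1640 with 10% FBS and penicillin/streptomycin at 37 °C and 5% CO₂, trypsinized, then seeded at 5 × 10³/well. After 18 h drug-free attachment, samples in DMSO/EtOH/PBS (0.5:0.5:99) were added for 48 h continuous exposure. Cells were fixed with cold TCA (1 h, 4 °C) and stained with SRB (10 min). Tris-solubilized stain read at 490 nm. Triplicate wells, mean ± SD; GI₅₀ derived.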

LNCaP = experiment: Cytotoxicity against human LNcaP cells after 48 hrs by SRB assay; format: functional; settings: for CC50: read-out: LC50 (the source's name); summary of the method: as §1
[1] = Cytotoxicity against human IGROV cells after 48 hrs by SRB assay; format: functional; settings: for CC50: read-out: LC50 (the source's name); summary of the method: as §1
[2] = Cytotoxicity against human IGROV-ET cells after 48 hrs by SRB assay; format: functional; settings: for CC50: read-out: LC50 (the source's name); summary of the method: as §1
SK-BR-3 = experiment: Cytotoxicity against human SKBR3 cells after 48 hrs by SRB assay; format: functional; settings: SK-BR-3, 48 h; for GI50: read-out: GI50; for CC50: read-out: LC50 (the source's name); summary of the method: as §1
SK-MEL-28 = experiment: Cytotoxicity against human SK-MEL-28 cells after 48 hrs by SRB assay; format: functional, cell-based; settings: Homo sapiens, SK-MEL-28, 48 h; for CC50: read-out: LC50 (the source's name); summary of the method: as §1
A549 = experiment: Cytotoxicity against human A549 cells after 48 hrs by SRB assay; format: functional, cell-based; settings: Homo sapiens, A549, 48 h; summary of the method: as §1
K562 = experiment: Cytotoxicity against human K562 cells after 48 hrs by SRB assay; format: functional; settings: K562, 48 h; for CC50: read-out: LC50 (the source's name); summary of the method: as §1
PANC-1 = experiment: Cytotoxicity against human PANC1 cells after 48 hrs by SRB assay; format: functional; settings: PANC-1, 48 h; for CC50: read-out: LC50 (the source's name); summary of the method: as §1
HT-29 = experiment: Cytotoxicity against human HT29 cells after 48 hrs by SRB assay; format: functional, cell-based; settings: Homo sapiens, HT-29, 48 h; for CC50: read-out: LC50 (the source's name); summary of the method: as §1
LoVo = experiment: Cytotoxicity against human LoVo cells after 48 hrs by SRB assay; format: functional; settings: for CC50: read-out: LC50 (the source's name)
HeLa = experiment: Cytotoxicity against human HeLa cells after 48 hrs by SRB assay; format: functional; settings: for CC50: read-out: LC50 (the source's name); summary of the method: as §1
[3] = Cytotoxicity against human HeLa-APL cells after 48 hrs by SRB assay; format: functional; summary of the method: as §1

SMILES | GI50 (DU-145; read-out: GI50) [nM] | CC50 (DU-145) [nM] | GI50 (LNCaP) [nM] | TGI (LNCaP) [nM] | CC50 (LNCaP) [nM] | GI50 [1] [nM] | GI50 ([1]; read-out: GI50) [nM] | CC50 [1] [nM] | GI50 [2] [nM] | GI50 ([2]; read-out: GI50) [nM] | CC50 [2] [nM] | TGI (SK-BR-3) [nM] | GI50 (SK-BR-3) [nM] | CC50 (SK-BR-3) [nM] | GI50 (SK-MEL-28; read-out: GI50) [nM] | CC50 (SK-MEL-28) [nM] | LC50 (A549) [nM] | GI50 (A549; read-out: GI50) [nM] | CC50 (K562) [nM] | CC50 (PANC-1) [nM] | other results
C/C=C1\NC(=O)[C@H](Cc2ccccc2)NC(=O)[C@@H](C(C)C)NC(=O)[C@@H]([C@H](C)CC)NC(=O)[C@H](NC(=O)[C@H](NC(=O)[C@H](CCCN)NC(=O)[C@H]2CCCN2C(=O)[C@H](NC(=O)[C@H](Cc2ccccc2)NC(=O)[C@@H](NC(=O)[C@H](NC(=O)CCCC(C)C)C(C)C)[C@@H](C)O)C(C)C)[C@H](C)CC)[C@H](C)OC(=O)[C@H](C(C)C)NC1=O | 612 | 785 | 857 | 941 | 1030 | 250 | 337 | 343 | 184 | 194 | 262 | 323 | 325 | 260 | 730 | 760 | 960 | 722 | 1380 | 2450 | GI50 (DU-145): 752 nM; GI50 (SK-MEL-28): 739 nM; GI50 (A549): 875 nM; GI50 (K562): 1740 nM; TGI (K562): 1560 nM; GI50 (PANC-1): 2540 nM; TGI (PANC-1): 3530 nM; CC50 (HT-29): 69.5 nM; GI50 (LoVo): 290 nM; TGI (LoVo): 310 nM; CC50 (LoVo): 333 nM; GI50 (HeLa): 432 nM; TGI (HeLa): 542 nM; CC50 (HeLa): 607 nM; GI50 [3]: 816 nM; LC50 (concentration giving 50% net cell kill) [3]: 768 nM; TGI [3]: 795 nM
C/C=C1\NC(=O)[C@H](Cc2ccccc2)NC(=O)[C@@H](C(C)C)NC(=O)[C@@H]([C@H](C)CC)NC(=O)[C@H](NC(=O)[C@H](NC(=O)[C@H](CCCN)NC(=O)[C@H]2CCCN2C(=O)[C@H](NC(=O)[C@@H](NC(=O)[C@@H](NC(=O)[C@H](NC(=O)Cc2cc(F)cc(F)c2)C(C)C)[C@@H](C)O)C(C)C)C(C)C)[C@H](C)CC)[C@H](C)OC(=O)[C@H](C(C)C)NC1=O | 1840 | 1600 | 1650 | 3140 | 1490 | 692 | 1370 | 426 | 679 | 889 | 520 | 1710 | 1270 | 1490 | 2340 | 1400 | 1120 | 1620 | 2370 | 2460 | TGI (DU-145): 3690 nM; TGI (SK-MEL-28): 2930 nM; TGI (A549): 1350 nM; CC50 (HT-29): 556 nM; GI50 (LoVo): 794 nM; TGI (LoVo): 1480 nM; CC50 (LoVo): 2200 nM; GI50 (HeLa): 1410 nM; TGI (HeLa): 1350 nM; CC50 (HeLa): 1010 nM; GI50 [3]: 2020 nM; LC50 (concentration giving 50% net cell kill) [3]: 1290 nM; TGI [3]: 2960 nM
C/C=C1\NC(=O)[C@H](Cc2ccccc2)NC(=O)[C@@H](C(C)C)NC(=O)[C@@H]([C@H](C)CC)NC(=O)[C@H](NC(=O)[C@H](NC(=O)[C@H](CCCN)NC(=O)[C@H]2CCCN2C(=O)[C@H](NC(=O)[C@@H](NC(=O)[C@@H](NC(=O)[C@H](NC(=O)c2ccccc2)C(C)C)[C@@H](C)O)C(C)C)C(C)C)[C@H](C)CC)[C@H](C)OC(=O)[C@H](C(C)C)NC1=O | 1210 | 1040 | 1190 | 1370 | 1540 | 565 | 997 | 3910 | 521 | 627 | 436 | 1360 | 874 | 1390 | 1120 | 901 | 1120 | 1320 | 2450 | 2540 | TGI (DU-145): 1120 nM; TGI (SK-MEL-28): 1010 nM; TGI (A549): 1220 nM; GI50 (K562): 431 nM; TGI (K562): 1510 nM; GI50 (PANC-1): 5380 nM; TGI (PANC-1): 4940 nM; CC50 (HT-29): 508 nM; GI50 (LoVo): 353 nM; TGI (LoVo): 423 nM; CC50 (LoVo): 573 nM; GI50 (HeLa): 1210 nM; TGI (HeLa): 945 nM; CC50 (HeLa): 732 nM; GI50 [3]: 1040 nM; LC50 (concentration giving 50% net cell kill) [3]: 834 nM; TGI [3]: 934 nM
C/C=C1\NC(=O)[C@H](Cc2ccccc2)NC(=O)[C@@H](C(C)C)NC(=O)[C@@H]([C@H](C)CC)NC(=O)[C@H](NC(=O)[C@H](NC(=O)[C@H](CCCC[N+](C)(C)C)NC(=O)[C@H]2CCCN2C(=O)[C@H](NC(=O)[C@@H](NC(=O)[C@@H](NC(=O)[C@H](NC(=O)CC[C@@H](C)CC)C(C)C)[C@@H](C)O)C(C)C)C(C)C)[C@H](C)CC)[C@H](C)OC(=O)[C@H](C(C)C)NC1=O | 1020 | 880 | 1060 | 1060 | 1060 | 470 | 612 | 391 | 532 | 639 | 446 | 363 | 372 | 369 | 1110 | 863 | 1120 | 1390 | 2340 | 2440 | GI50 (DU-145): 948 nM; GI50 (SK-MEL-28): 979 nM; TGI (A549): 1240 nM; GI50 (K562): 1840 nM; TGI (K562): 3310 nM; GI50 (PANC-1): 4160 nM; TGI (PANC-1): 4730 nM; GI50 (HT-29): 786 nM; TGI (HT-29): 754 nM; CC50 (HT-29): 476 nM; GI50 (LoVo): 361 nM; TGI (LoVo): 353 nM; CC50 (LoVo): 347 nM; GI50 (HeLa): 943 nM; TGI (HeLa): 809 nM; CC50 (HeLa): 689 nM; GI50 [3]: 1110 nM; LC50 (concentration giving 50% net cell kill) [3]: 859 nM; TGI [3]: 979 nM

From ChEMBL document CHEMBL1156597, “Structure-activity relationship of kahalalide F synthetic analogues” (J Med Chem, 2008)
